Converted amounts (≈) assume the structure as drawn.
What was measured:
[1] = target: Cyclin-dependent kinase 9 (Homo sapiens, UniProt P50750); test: Inhibition of CDK9
[2] = Solubility in pH 7.0 buffer
[3] = Metabolic stability in human hepatocytes expressing CYP3A4 assessed as drug remaining after 1 hr; type: ADME, cell-based, Hepatocyte; details: read-out: Stability
[4] = Cmax in nu/nu mouse at 10 mg/kg, iv administered as single dose; type: ADME, organism-based; parameters: dose 10 mg/kg, route intravenous; details: in vivo
Outline: (§1)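 Single iv or oral dose in 5% dextrose to overnight-fasted animals. Nu/Nu mice: males, 3 per route, saphenous bleeds to 24 h. Han-Wistar rats: males, 3 per route, jugular bleeds to 24 h. Beagle dogs: 2 per sex, iv and po crossover 2 weeks apart, jugular bleeds to 48 h. Plasma by LC/MS/MS; noncompartmental parameters, AUC by linear trapezoid with extrapolation.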

[5] = AUC (0 to infinity) in nu/nu mouse at 10 mg/kg, iv administered as single dose; type: ADME, organism-based; parameters: dose 10 mg/kg, route intravenous, time infinity; details: plasma; outline: as §1
[6] = Clearance in nu/nu mouse at 10 mg/kg, iv administered as single dose; type: ADME, organism-based; parameters: dose 10 mg/kg, route intravenous; details: in vivo; outline: as §1
[7] = Volume of distribution at steady state in nu/nu mouse at 10 mg/kg, iv administered as single dose; type: ADME, organism-based; parameters: dose 10 mg/kg, route intravenous; details: in vivo, read-out: Vdss
Outline: (§2)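 Overnight-fasted male Nu/Nu mice got a single 10 mg/kg dose in 5% dextrose, iv or po, three mice per route. Saphenous blood was drawn at 0.083 (iv) or 0.25 (po), 0.5, 1, 6 and 24 h. Plasma was assayed by LC/MS/MS and analysed noncompartmentally. Tmax is the observed peak time, Vss = CL·MRT, and F is the ratio of dose-normalized AUC∞ po/iv.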

[8] = Half life in nu/nu mouse at 10 mg/kg, iv administered as single dose; type: ADME, organism-based; parameters: dose 10 mg/kg, route intravenous; details: in vivo; outline: as §1
[9] = Cmax in nu/nu mouse at 10 mg/kg, po administered as single dose; type: ADME, organism-based; parameters: dose 10 mg/kg, route oral; details: in vivo; outline: as §1
[10] = Tmax in nu/nu mouse at 10 mg/kg, po administered as single dose; type: ADME, organism-based; parameters: dose 10 mg/kg, route oral; details: in vivo; outline: as §2
[11] = AUC (0 to infinity) in nu/nu mouse at 10 mg/kg, po administered as single dose; type: ADME, organism-based; parameters: time infinity, dose 10 mg/kg, route oral; details: plasma; outline: as §1
[12] = Half life in nu/nu mouse at 10 mg/kg, po administered as single dose; type: ADME, organism-based; parameters: dose 10 mg/kg, route oral; details: in vivo; outline: as §1
[13] = Oral bioavailability in nu/nu mouse at 10 mg/kg administered as single dose; type: ADME, organism-based; details: in vivo; outline: as §2
[14] = target: Cell division cycle 7-related protein kinase (Homo sapiens, UniProt O00311); test: Inhibition of human Cdc7 assessed as inhibition of rate of phosphorylation of Mcm2 protein
A2780 = test: Antiproliferative activity against human A2780 cells after 72 hrs by luciferase based assay; type: functional, cell-based
Hepatocyte = test: Metabolic stability in rat hepatocytes assessed as intrinsic clearance at 1 uM; type: cell-based; details: Liver

Chain of Cyclin-dependent kinase 9 (P50750 whole entry): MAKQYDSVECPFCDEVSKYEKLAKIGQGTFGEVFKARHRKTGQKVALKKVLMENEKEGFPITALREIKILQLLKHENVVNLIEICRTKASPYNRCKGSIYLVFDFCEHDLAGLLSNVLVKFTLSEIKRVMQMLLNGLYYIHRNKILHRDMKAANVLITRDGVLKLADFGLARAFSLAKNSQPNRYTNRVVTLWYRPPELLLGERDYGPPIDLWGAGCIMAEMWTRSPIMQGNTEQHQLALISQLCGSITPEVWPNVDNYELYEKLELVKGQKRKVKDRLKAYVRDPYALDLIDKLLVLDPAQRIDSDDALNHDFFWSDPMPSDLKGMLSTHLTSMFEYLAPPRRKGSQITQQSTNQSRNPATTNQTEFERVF
Chain of Cell division cycle 7-related protein kinase (O00311 whole entry): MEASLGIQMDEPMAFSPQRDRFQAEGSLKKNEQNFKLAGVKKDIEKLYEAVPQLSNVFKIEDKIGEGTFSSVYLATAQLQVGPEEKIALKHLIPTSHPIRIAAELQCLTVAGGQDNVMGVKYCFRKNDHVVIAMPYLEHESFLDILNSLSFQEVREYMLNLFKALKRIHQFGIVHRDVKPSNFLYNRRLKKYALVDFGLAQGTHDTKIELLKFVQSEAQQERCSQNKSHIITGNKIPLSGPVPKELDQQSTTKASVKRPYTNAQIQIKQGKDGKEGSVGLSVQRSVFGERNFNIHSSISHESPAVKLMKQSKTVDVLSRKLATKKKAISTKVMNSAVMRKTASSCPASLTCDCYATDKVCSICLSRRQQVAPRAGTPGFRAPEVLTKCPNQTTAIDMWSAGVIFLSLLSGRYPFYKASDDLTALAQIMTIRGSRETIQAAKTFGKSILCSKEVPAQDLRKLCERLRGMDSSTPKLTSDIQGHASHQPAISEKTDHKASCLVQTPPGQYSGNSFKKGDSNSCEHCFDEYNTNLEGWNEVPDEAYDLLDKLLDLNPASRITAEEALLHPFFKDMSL

Row | IC50 [14] | IC50 (A2780; a2780) | IC50 (A2780; Homo sapiens, A2780, 72 h) | SMILES | also measured
1 | 32 nM | – | 1200 nM | CC1(C)Cc2[nH]c(-c3ccncc3)cc2C(=O)N1 | –
2 | 3 nM | – | 600 nM | Nc1nccc(-c2cc3c([nH]2)C(CCF)CNC3=O)n1 (centres undefined) | –
3 | 2 nM | – | 300 nM | CCC1CNC(=O)c2cc(-c3ccncc3)[nH]c21 (centres undefined) | –
4 | 5 nM | – | – | CCC1CNC(=O)c2cc(-c3ccnc(N)n3)[nH]c21 (stereo in doubt; 86) | –
5 | 3 nM | – | 500 nM | O=C1NCC(C2CCC2)c2[nH]c(-c3ccncc3)cc21 (centres undefined) | –
6 | 5 nM | 300 nM | – | Nc1nccc(-c2cc3c([nH]2)C(C2CCC2)CNC3=O)n1 (stereo in doubt; 88) | –
7 | 5 nM | – | 1300 nM | O=C1NC(C2CC2)Cc2[nH]c(-c3ccncc3)cc21 (centres undefined) | –
8 | 10 nM | – | 500 nM | CC(C)C1CNC(=O)c2cc(-c3ccncc3)[nH]c21 (centres undefined) | –
9 | 8 nM | – | 1600 nM | CC(C)CC1Cc2[nH]c(-c3ccnc(N)n3)cc2C(=O)N1 (centres undefined) | –
10 | 5 nM | – | 1000 nM | Nc1nccc(-c2cc3c([nH]2)[C@H](CCF)CNC3=O)n1 | IC50 [1]: 96 nM
11 | 11 nM | – | 1100 nM | Nc1nccc(-c2cc3c([nH]2)CC(C2CC2)NC3=O)n1 (centres undefined) | –

More lines, now with the values behind:

Row | SMILES | IC50 [14] | IC50 (A2780; a2780) | IC50 (A2780; Homo sapiens, A2780, 72 h) | also measured
12 | Nc1nccc(-c2cc3c([nH]2)C(CCC(F)(F)F)CNC3=O)n1 (stereo in doubt; 93-2) | 11 nM | 300 nM | – | IC50 [1]: 395 nM; solubility [2]: 195 µM (≈ 63.4 µg/mL); remaining at 1 h [3]: 94%; Cmax [4]: 13.6 µM; AUC(0-inf) [5]: 5.3 µM·h; clearance [6]: 88.3 mL/min/kg; Vd [7]: 1.5 L/kg; half-life [8]: 54 min; Cmax [9]: 0.8 µM; Tmax [10]: 19.8 min; AUC(0-inf) [11]: 1.7 µM·h; half-life [12]: 102 min; bioavailability [13]: 31%
13 | Nc1nccc(-c2cc3c([nH]2)C(C2CCC2)CNC3=O)n1 (stereo in doubt; 88-2) | 2 nM | 200 nM | – | IC50 [1]: 96 nM
14 | CC(C)C1CNC(=O)c2cc(-c3ccnc(N)n3)[nH]c21 (stereo in doubt; 87-2) | 1 nM | 600 nM | – | IC50 [1]: 73 nM
15 | CC1(C)Cc2[nH]c(-c3ccnc(N)n3)cc2C(=O)N1 | 64 nM | – | 1800 nM | –
16 | CC1(C)CNC(=O)c2cc(-c3ccncc3)[nH]c21 | – | – | 200 nM | –
17 | Nc1nccc(-c2cc3c([nH]2)C(CCC(F)(F)F)CNC3=O)n1 (stereo in doubt; 93) | 10 nM | 500 nM | – | –
18 | CCC1CNC(=O)c2cc(-c3ccnc(N)n3)[nH]c21 (stereo in doubt; 86-1) | – | – | – | CL (mL.min-1.kg-1) (Hepatocyte): 5
19 | O=C1NCC(c2ccccc2)c2[nH]c(-c3ccncc3)cc21 (centres undefined) | 20 nM | – | 4000 nM | –
20 | CC(C)C1CNC(=O)c2cc(-c3ccnc(N)n3)[nH]c21 (stereo in doubt; 87-1) | 13 nM | 1000 nM | – | IC50 [1]: 31 nM
21 | CC1CNC(=O)c2cc(-c3ccncc3)[nH]c21 (centres undefined) | 10 nM | – | 600 nM | –
22 | Nc1nccc(-c2cc3c([nH]2)C(C2CCC2)CNC3=O)n1 (stereo in doubt; 88-1) | 11 nM | 1300 nM | – | IC50 [1]: 83 nM

From ChEMBL document CHEMBL1139384, “First Cdc7 kinase inhibitors: pyrrolopyridinones as potent and orally active antitumor agents. 2. Lead discovery” (J Med Chem, 2009)
